# Bioassay records: PubChem, The Scripps Research Institute Molecular Screening Center
# In the library only some 2.4% were active in any assay of this set; here they are far more common.
# OPRM1-OPRD1 inv – mu-delta opioid heterodimer inverse agonism; 0.21% of 340,000 active; P35372+P41143; inhibition, % at 9.3 µM; cell-based MOR-DOR heterodimer luminescence; in the data active = inhibition above about 22%, passing the limit was not always enough;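 note: 0% = cells with DMSO and 100% = wells without cells with DMSO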
# Target sequence (P35372 whole entry, looked up): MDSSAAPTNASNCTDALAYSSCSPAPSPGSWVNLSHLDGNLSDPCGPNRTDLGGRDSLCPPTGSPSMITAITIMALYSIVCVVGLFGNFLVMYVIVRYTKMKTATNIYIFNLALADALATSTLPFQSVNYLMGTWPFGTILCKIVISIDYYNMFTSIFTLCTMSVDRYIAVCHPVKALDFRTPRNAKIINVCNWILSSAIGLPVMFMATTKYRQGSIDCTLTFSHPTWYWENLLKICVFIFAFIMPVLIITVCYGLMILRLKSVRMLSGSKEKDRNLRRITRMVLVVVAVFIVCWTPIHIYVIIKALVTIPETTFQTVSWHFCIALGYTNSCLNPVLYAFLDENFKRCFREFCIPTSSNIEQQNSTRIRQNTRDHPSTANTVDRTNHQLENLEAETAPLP
# Target sequence (P41143 whole entry, looked up): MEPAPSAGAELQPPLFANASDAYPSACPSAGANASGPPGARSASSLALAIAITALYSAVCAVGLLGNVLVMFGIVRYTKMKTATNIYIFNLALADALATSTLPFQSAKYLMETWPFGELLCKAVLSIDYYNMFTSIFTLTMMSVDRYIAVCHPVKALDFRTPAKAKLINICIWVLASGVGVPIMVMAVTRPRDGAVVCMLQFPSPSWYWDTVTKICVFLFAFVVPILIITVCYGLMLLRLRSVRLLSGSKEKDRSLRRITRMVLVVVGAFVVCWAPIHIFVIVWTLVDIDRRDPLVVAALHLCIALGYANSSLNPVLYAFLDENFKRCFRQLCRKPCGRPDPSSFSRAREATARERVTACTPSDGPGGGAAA
# MC4R antag cAMP – blocks human MC4R cAMP signaling; MC4R-expressing cells, MTII-stimulated cAMP, LANCE TR-FRET; inhibition, % at 6.5 µM; 0.48% of 360,000 active;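 active = inhibition above its plate's cutoff, the mean of tested wells on that plate plus 3 SD, cut at about 29% in these data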;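 note: 0% = Melanotan II alone and 100% = Melanotan II plus saturating MCL0020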
#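 Test system: U2OS cells stably expressing human melanocortin 4 receptor (MC4R); also added: Melanotan II challenge; compound: 6.5 µM single dose; timing: 30-min compound preincubation, 1-h Melanotan II challenge, 1-h detection, room temperature; signal: Eu-cAMP/anti-cAMP TR-FRET, emission 671 nm; repeats: one well per compound, no replicates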
# MC4R ag barr – agonists of human melanocortin 4 receptor (MC4R) beta-arrestin; P32245; U2OS MC4R beta-arrestin complementation, luminescence; percent of melanotan II response, DMSO zero; activation, % at 8.9 µM; 0.98% of 360,000 active;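 active = activation above a per-plate cutoff, the mean activation of sample wells on that plate plus 3 SD, cut at about 8% in these data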
# HTR5A inv ag – inverse agonist of human HTR5A in OPRM1-OPRD1 counter-screen. P47898. HTR5A cell line, luminescence, inverse agonism. inhibition, % at 9.3 µM. 0.083% of 340,000 active. AID 504634; in the data active = inhibition mostly above about 23%, no sharp cut-off; inactive = mostly below about 18%;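 note: 0% = cells with DMSO and 100% = no-cell wells with DMSO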
# MOR-DOR ag-1 – OPRM1-OPRD1 heterodimerization agonism; cells, luminescence; activation, % at 9.3 µM; 0.3% of 340,000 active;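 note: 0% = vehicle-treated cells and 100% = reference agonist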
# HTR5A ag – HTR5A agonism, opioid heterodimer counter-screen; HTR5A agonist assay, luminescence, cell-based; activation, % at 9.3 µM; 0.61% of 340,000 active; AID 504692; in the data active = activation mostly above about 9.5%, no sharp cut-off; inactive = mostly below about 7.6%;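 note: 0% = cells with vehicle only and 100% = reference agonist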
# MOR-DOR ag-2 – opioid heterodimer agonism, HTR5A counter-screen. 13% of 800 active. U2OS counter-screen cells, complementation luminescence, 3 h. AID 504913. activation, % at 9.3 µM. shares compounds with HTR5A ag
# HTR5A ag confirm – HTR5A (human) agonism, confirmation; shares compounds with HTR5A ag; HTR5A agonist cell assay, luminescence; activation, % at 9.3 µM; 17% of 800 active; in the data active = activation above about 17%;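 note: 0% = cells with vehicle only and 100% = full reference agonist response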
# Active calls of the source: *; · = not tested or not shown. Cut-off read from the data, not from the text of the source, unless noted: active = activation above about 18%; inactive = the rest.
SMILES,OPRM1-OPRD1 inv,MC4R antag cAMP,MC4R ag barr,HTR5A inv ag,MOR-DOR ag-1,HTR5A ag,MOR-DOR ag-2,HTR5A ag confirm
CSc1ncc(C(=O)Nc2ccccc2)cn1,15,4,0,-8,-3,2,·,·
Cc1ccc2[nH]c(=O)c(C(c3nnnn3Cc3ccccc3)N3CCc4ccccc43)cc2c1 (stereo not drawn),-40,3,3,25,8,-2,·,·
Cc1ccc(C(=O)N2CCN(S(=O)(=O)c3ccc(C)c([N+](=O)[O-])c3)C2)cc1,2,-7,-3,12,0,-5,·,·
COCCCN(CCC#N)C(=O)c1c(-c2c(Cl)cccc2Cl)noc1C,2,9,0,-25,0,-7,·,·
Cc1coc2cc3oc(=O)c(Cc4ccccc4)c(C)c3cc12,-20,1,-1,-12,4,-2,·,·
CC(C)(C)c1ccc(S(=O)(=O)CCc2ccccn2)cc1,12,3,-2,-67,-2,24*,1,4
O=C(Oc1c(Cl)cc(Cl)c2cccnc12)c1cccs1,-29,1,-4,11,6,17*,8,-1
COc1cccc(NC(=O)COc2ccc(S(=O)(=O)NC(C)C)cc2)c1,2,-2,-1,-37,-1,15*,2,2
N/C(=N\OC(=O)/C=C/c1ccccc1Cl)c1ccccn1,-3,14,0,4,1,0,·,·
O=C(Oc1c(Cl)cc(Cl)c2cccnc12)c1ccco1,-26,-2,-3,0,4,26*,4,0
COc1cccc2sc(N3CCN(C(=O)c4ccco4)CC3)nc12,16,0,-1,-35,-2,19*,19*,14
COc1ccc(C)cc1NC(=O)CN1C(=O)COc2ccc(S(=O)(=O)N3CCOCC3)cc21,14,2,-1,-1,-3,0,·,·
O=S(=O)(N/N=C\C=C\c1ccccc1)c1ccc(Br)cc1,-26,11,7,-40,6,19*,-1,3
O=C1N(c2ccccc2C(F)(F)F)O[C@@]1(c1ccccc1)C1CCCC1,-22,2,-1,-78,4,29*,-1,-3
Cc1cc2[nH]c3c(c[n+](C)c4ccccc34)c2cc1C,-98,17,4,10,15,-4,·,·
O=C(NCCc1ccc(F)cc1)C(=O)NCC1CCCN1S(=O)(=O)c1cccs1 (stereo not drawn),-19,-17,-1,-40,3,15*,2,0
O=C(NCc1ccco1)c1ccccc1SCC(=O)N1CCCC1,10,-1,-2,6,-2,-2,·,·
COc1ccc(C2C(C(=O)c3ccc(C)o3)=C(O)C(=O)N2Cc2cccnc2)cc1 (stereo not drawn),14,7,-1,5,-2,15*,182*,4
COC(=O)N/N=C/c1ccc(Oc2ccccc2)cc1,-4,0,0,-14,1,8,·,·
Cn1c(SCC(=O)NCC2CCCO2)nc2c([nH]c3ccccc32)c1=O (stereo not drawn),-4,-12,1,-6,1,22*,-1,1
Cc1cc(CN2CCCC(C(=O)Nc3ccc(-c4nc5ccccc5[nH]4)cc3)C2)n[nH]1 (stereo not drawn),-3,12,0,5,1,-3,·,·
Cc1cc(N2CCN(C(=O)/C=C/C(=O)O)CC2)c2ccccc2n1,-5,-5,2,-56,1,15*,1,0
O=S(=O)(NCc1ccc(F)cc1)c1cccc(S(=O)(=O)N2CCOCC2)c1,-27,-7,2,-51,4,20*,1,0
Cc1nnc(SCc2ccc(C(=O)O)cc2)s1,9,5,1,-18,-2,16*,2,2
CCOC(=O)c1sc(NNC(=O)c2ccc(F)cc2)nc1C,-14,0,0,-3,3,16*,0,-2
SMILES,OPRM1-OPRD1 inv,MC4R antag cAMP,MC4R ag barr,HTR5A inv ag,MOR-DOR ag-1,HTR5A ag,MOR-DOR ag-2,HTR5A ag confirm
COc1ccc(-c2nn(-c3ccccc3)cc2/C=C/C(=O)N(C)CC(=O)Nc2cccc(F)c2)cc1OC,-1,27,-1,11,0,15*,2,1
CCOC(=O)c1c(NC(=O)CSc2n[nH]c(CNc3ccccc3)n2)sc(C)c1C,-50,-11,8,-12,9,23*,6,4
COc1ccc2c(c1)C(c1ccc(Cl)cc1)NC(=O)C2 (stereo not drawn),3,7,0,-14,-1,9,·,·
CCOC(=O)c1c(NC(=O)CSc2n[nH]c(N)n2)sc(CC)c1C,-19,6,1,-24,3,17*,9,2
O=C(Nc1ccccc1C(F)(F)F)NC1CCCCCCC1,-10,2,5,-4,2,5,·,·
O=C(N/N=C/c1cc([N+](=O)[O-])ccc1Cl)c1cc(-c2ccccc2)nc2ccccc12,1,11,0,-11,0,16*,8,3
CSCCC(NC(=O)c1ccccc1Br)C(=O)NCC(C)(C)N1CCOCC1 (stereo not drawn),10,1,-4,17,-1,1,·,·
NC(=O)c1ccc(NC(=O)COC(=O)CCSc2ccccc2)cc1,16,-1,2,-42,-3,15*,7,7
O=C1NC(c2ccccc2)=C(c2nc3ccccc3s2)C(c2ccc(O)cc2)N1 (stereo not drawn),-23,18,63*,-71,4,38*,13,8
COc1ccc(C(=O)Nc2ccc3oc(-c4cccc(F)c4)nc3c2)cc1OC,15,3,1,1,-3,0,·,·
CSc1ncccc1C(=O)Nc1cccc(S(=O)(=O)N2CCCCC2)c1,6,15,-1,4,-2,-2,·,·
Cc1ccc(CCNC(=O)CNC(=O)c2cccs2)cc1,13,12,-2,9,-3,-4,·,·
Cc1c(C(=O)NCCN2C(=O)S/C(=C\c3cccnc3)C2=O)cccc1[N+](=O)[O-],-1,5,-2,-30,0,8,·,·
CC(C)(C)c1ccc(C(=O)Nc2nnc(Cc3c[nH]c4ccccc34)s2)cc1,-43,9,8.3*,-53,8,21*,1,1
